Legend:
Type in all cases: functional
Parameters in all cases: scale not given: the % may be the effect or the level left
SK-OV-3 = experiment: Growth inhibition of human SKOV3 cells assessed tumor cell growth at 10^-5 M
How it was run: (§1)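 NCI 60-human-tumor-cell-line panel screen. Each compound was tested at a single concentration of 10^-5 M, and percent growth of tumor cells was recorded for each cell line. Growth inhibition was expressed from these percent-growth values.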

MCF7 = experiment: Growth inhibition of human MCF7 cells assessed tumor cell growth at 10^-5 M; how it was run: as §1
786-0 = experiment: Growth inhibition of human 786-0 cells assessed tumor cell growth at 10^-5 M; how it was run: as §1
SK-MEL-28 = experiment: Growth inhibition of human SK-MEL-28 cells assessed tumor cell growth at 10^-5 M; how it was run: as §1
COLO 205 = experiment: Growth inhibition of human COLO205 cells assessed tumor cell growth at 10^-5 M; how it was run: as §1
CCRF-CEM = experiment: Growth inhibition of human CCRF-CEM cells assessed tumor cell growth at 10^-5 M; how it was run: as §1
BT-549 = experiment: Growth inhibition of human BT549 cells assessed tumor cell growth at 10^-5 M; how it was run: as §1
ACHN = experiment: Growth inhibition of human ACHN cells assessed tumor cell growth at 10^-5 M; how it was run: as §1
MDA-MB-468 = experiment: Growth inhibition of human MDA-MB-468 cells assessed tumor cell growth at 10^-5 M; how it was run: as §1
SF-268 = experiment: Growth inhibition of human SF268 cells assessed tumor cell growth at 10^-5 M; how it was run: as §1
TK-10 = experiment: Growth inhibition of human TK10 cells assessed tumor cell growth at 10^-5 M
How it was run: (§2)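 Single-dose screen at 10^-5 M across the 60 human tumor cell line panel, run to NCI standards. The value is the percent growth of each cell line in the presence of compound. Compounds active at this dose moved on to five-concentration testing (10^-4 to 10^-8 M).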

NCI-H460 = experiment: Growth inhibition of human NCI-H460 cells assessed tumor cell growth at 10^-5 M; how it was run: as §1
UO-31 = experiment: Growth inhibition of human UO31 cells assessed tumor cell growth at 10^-5 M; how it was run: as §2
HL-60(TB) = experiment: Growth inhibition of human HL-60(TB) cells assessed tumor cell growth at 10^-5 M
How it was run: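 HL-60(TB), part of the 60-line panel, tested at a single concentration of 10^-5 M. The read-out is percent tumor cell growth relative to untreated growth.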

NCI-H522 = experiment: Growth inhibition of human NCI-H522 cells assessed tumor cell growth at 10^-5 M; how it was run: as §1
OVCAR-8 = experiment: Growth inhibition of human OVCAR8 cells assessed tumor cell growth at 10^-5 M; how it was run: as §1
HCC 2998 = experiment: Growth inhibition of human HCC2998 cells assessed tumor cell growth at 10^-5 M; how it was run: as §1
CAKI-1 = experiment: Growth inhibition of human Caki1 cells assessed tumor cell growth at 10^-5 M; how it was run: as §1
HCT-116 = experiment: Growth inhibition of human HCT116 cells assessed tumor cell growth at 10^-5 M; how it was run: as §1
SF-539 = experiment: Growth inhibition of human SF539 cells assessed tumor cell growth at 10^-5 M; how it was run: as §1
[1] = Growth inhibition of human […] cells assessed tumor cell growth at 10^-5 M; how it was run: as §1
LOX IMVI = experiment: Growth inhibition of human LOXIMVI cells assessed tumor cell growth at 10^-5 M; how it was run: as §1
SF-295 = experiment: Growth inhibition of human SF295 cells assessed tumor cell growth at 10^-5 M; how it was run: as §1
OVCAR-4 = experiment: Growth inhibition of human OVCAR4 cells assessed tumor cell growth at 10^-5 M; how it was run: as §1
HCT-15 = experiment: Growth inhibition of human HCT15 cells assessed tumor cell growth at 10^-5 M; how it was run: as §1
DU-145 = experiment: Growth inhibition of human DU145 cells assessed tumor cell growth at 10^-5 M; how it was run: as §1
NCI/ADR-RES = experiment: Growth inhibition of human NCI/ADR-RES cells assessed tumor cell growth at 10^-5 M; how it was run: as §1
SN12C = experiment: Growth inhibition of human SN12C cells assessed tumor cell growth at 10^-5 M; how it was run: as §1
SK-MEL-2 = experiment: Growth inhibition of human SK-MEL-2 cells assessed tumor cell growth at 10^-5 M; how it was run: as §1
A549 = experiment: Growth inhibition of human A549 cells assessed tumor cell growth at 10^-5 M; how it was run: as §1
RXF 393 = experiment: Growth inhibition of human RXF393 cells assessed tumor cell growth at 10^-5 M; how it was run: as §1
SNB-75 = experiment: Growth inhibition of human SNB75 cells assessed tumor cell growth at 10^-5 M; how it was run: as §2
NCI-H23 = experiment: Growth inhibition of human NCI-H23 cells assessed tumor cell growth at 10^-5 M; how it was run: as §1
NCI-H322M = experiment: Growth inhibition of human NCI-H322M cells assessed tumor cell growth at 10^-5 M; how it was run: as §1
MDA-MB-231 = experiment: Growth inhibition of human MDA-MB-231 cells assessed tumor cell growth at 10^-5 M; how it was run: as §1
K562 = experiment: Growth inhibition of human K562 cells assessed tumor cell growth at 10^-5 M; how it was run: as §1
Malme-3M = experiment: Growth inhibition of human MALME-3M cells assessed tumor cell growth at 10^-5 M; how it was run: as §1
T47D = experiment: Growth inhibition of human T47D cells assessed tumor cell growth at 10^-5 M; how it was run: as §2
SK-MEL-5 = experiment: Growth inhibition of human SK-MEL-5 cells assessed tumor cell growth at 10^-5 M; how it was run: as §1
HOP-62 = experiment: Growth inhibition of human HOP62 cells assessed tumor cell growth at 10^-5 M; how it was run: as §1
OVCAR-3 = experiment: Growth inhibition of human OVCAR3 cells assessed tumor cell growth at 10^-5 M; how it was run: as §1
KM12 = experiment: Growth inhibition of human KM12 cells assessed tumor cell growth at 10^-5 M; how it was run: as §1
U-251 = experiment: Growth inhibition of human U251 cells assessed tumor cell growth at 10^-5 M; how it was run: as §2
SW-620 = experiment: Growth inhibition of human SW620 cells assessed tumor cell growth at 10^-5 M; how it was run: as §2
NCI-H226 = experiment: Growth inhibition of human NCI-H226 cells assessed tumor cell growth at 10^-5 M; how it was run: as §1
HT-29 = experiment: Growth inhibition of human HT-29 cells assessed tumor cell growth at 10^-5 M; how it was run: as §1
[2] = Growth inhibition of human Hs 578T cells assessed tumor cell growth at 10^-5 M; how it was run: as §1
UACC-257 = experiment: Growth inhibition of human UACC257 cells assessed tumor cell growth at 10^-5 M; how it was run: as §2
MDA-MB-435 = experiment: Growth inhibition of human MDA-MB-435 cells assessed tumor cell growth at 10^-5 M; how it was run: as §1
OVCAR-5 = experiment: Growth inhibition of human OVCAR5 cells assessed tumor cell growth at 10^-5 M; how it was run: as §1
M14 = experiment: Growth inhibition of human M14 cells assessed tumor cell growth at 10^-5 M; how it was run: as §1
UACC-62 = experiment: Growth inhibition of human UACC62 cells assessed tumor cell growth at 10^-5 M; how it was run: as §2
A498 = experiment: Growth inhibition of human A498 cells assessed tumor cell growth at 10^-5 M; how it was run: as §1
EKVX = experiment: Growth inhibition of human EKVX cells assessed tumor cell growth at 10^-5 M; how it was run: as §1
MOLT-4 = experiment: Growth inhibition of human MOLT4 cells assessed tumor cell growth at 10^-5 M; how it was run: as §1
SNB-19 = experiment: Growth inhibition of human SNB19 cells assessed tumor cell growth at 10^-5 M; how it was run: as §2
IGROV-1 = experiment: Growth inhibition of human IGROV1 cells assessed tumor cell growth at 10^-5 M; how it was run: as §1
HOP-92 = experiment: Growth inhibition of human HOP92 cells assessed tumor cell growth at 10^-5 M; how it was run: as §1
PC-3 = experiment: Growth inhibition of human PC3 cells assessed tumor cell growth at 10^-5 M; how it was run: as §1

Structure (SMILES): CC1=NN(c2cccc(Cl)c2)C(=O)/C1=C\c1cn(S(=O)(=O)c2ccc(C)cc2)c2ccccc12
- Activity (SK-OV-3): 105.37%
- Activity (MCF7): 113.07%
- Activity (786-0): 94.95%
- Activity (SK-MEL-28): 125.16%
- Activity (COLO 205): 142.35%
- Activity (CCRF-CEM): 134.54%
- Activity (BT-549): 111.59%
- Activity (ACHN): 97.51%
- Activity (MDA-MB-468): 118.75%
- Activity (SF-268): 103.69%
- Activity (TK-10): 166.55%
- Activity (NCI-H460): 119.39%
- Activity (UO-31): 78.22%
- Activity (HL-60(TB)): 114.07%
- Activity (NCI-H522): 107.2%
- Activity (OVCAR-8): 107.68%
- Activity (HCC 2998): 88.49%
- Activity (CAKI-1): 87.81%
- Activity (HCT-116): 88.23%
- Activity (SF-539): 114%
- Activity [1]: 113.1%
- Activity (LOX IMVI): 97.36%
- Activity (SF-295): 114.23%
- Activity (OVCAR-4): 103.09%
- Activity (HCT-15): 105.27%
- Activity (DU-145): 114.18%
- Activity (NCI/ADR-RES): 85.11%
- Activity (SN12C): 97.46%
- Activity (SK-MEL-2): 113.68%
- Activity (A549): 108.98%
- Activity (RXF 393): 137.02%
- Activity (SNB-75): 89.33%
- Activity (NCI-H23): 83.92%
- Activity (NCI-H322M): 105.18%
- Activity (MDA-MB-231): 85.37%
- Activity (K562): 138.24%
- Activity (Malme-3M): 114.11%
- Activity (T47D): 91.46%
- Activity (SK-MEL-5): 105.66%
- Activity (HOP-62): 62.28%
- Activity (OVCAR-3): 110.25%
- Activity (KM12): 109.5%
- Activity (U-251): 102.73%
- Activity (SW-620): 98.36%
- Activity (NCI-H226): 79.93%
- Activity (HT-29): 122.1%
- Activity [2]: 115.57%
- Activity (UACC-257): 114.55%
- Activity (MDA-MB-435): 105.48%
- Activity (OVCAR-5): 88.09%
- Activity (M14): 82.05%
- Activity (UACC-62): 86.46%
- Activity (A498): 117.06%
- Activity (EKVX): 97.98%
- Activity (MOLT-4): 173.14%
- Activity (SNB-19): 114.11%

Structure (SMILES): C#CCN1C(=O)/C(=C\c2cn(CC#C)c3ccccc23)c2ccccc21
- Activity (SK-OV-3): 97.8%
- Activity (786-0): 109%
- Activity (COLO 205): 77.9%
- Activity (CCRF-CEM): 86%
- Activity (BT-549): 96.7%
- Activity (ACHN): 92.7%
- Activity (MDA-MB-468): 133%
- Activity (SF-268): 95.6%
- Activity (TK-10): 112%
- Activity (NCI-H460): 98.6%
- Activity (UO-31): 74.9%
- Activity (HL-60(TB)): 101.9%
- Activity (NCI-H522): 96.6%
- Activity (OVCAR-8): 95.6%
- Activity (IGROV-1): 91.2%
- Activity (HCC 2998): 107%
- Activity (HOP-92): 75.1%
- Activity (CAKI-1): 120%
- Activity (HCT-116): 97.4%
- Activity (SF-539): 91.5%
- Activity [1]: 90.9%
- Activity (LOX IMVI): 103%
- Activity (PC-3): 80%
- Activity (HCT-15): 104%
- Activity (DU-145): 109%
- Activity (NCI/ADR-RES): 106%
- Activity (SN12C): 89.2%
- Activity (SK-MEL-2): 99.8%
- Activity (A549): 98.9%
- Activity (RXF 393): 126%
- Activity (NCI-H23): 92%
- Activity (NCI-H322M): 110%
- Activity (MDA-MB-231): 82.7%
- Activity (K562): 87.4%
- Activity (Malme-3M): 161%
- Activity (T47D): 96.4%
- Activity (SK-MEL-5): 91%
- Activity (HOP-62): 102%
- Activity (OVCAR-3): 102%
- Activity (KM12): 101%
- Activity (U-251): 98.4%
- Activity (SW-620): 102%
- Activity (NCI-H226): 86.5%
- Activity (HT-29): 101%
- Activity [2]: 105%
- Activity (UACC-257): 97.8%
- Activity (MDA-MB-435): 114%
- Activity (OVCAR-5): 101%
- Activity (M14): 98.6%
- Activity (UACC-62): 78.4%
- Activity (A498): 101%
- Activity (MOLT-4): 87.3%
- Activity (SNB-19): 96.7%

Source: ChEMBL document CHEMBL1811814, “Synthesis and evaluation of indole, pyrazole, chromone and pyrimidine based conjugates for tumor growth inhibitory activities--development of highly efficacious cytotoxic agents” (Eur J Med Chem, 2010)
